# According to ChEMBL document CHEMBL3272057, “Synthesis and structure-toxicity relationships of three new stable analogues of acetyl-seco-hemicholinium-3” (J Med Chem, 1976):
# Active and inactive are the calls of the source. No cut-off for these calls is given here.
# What was measured:
# [1] = Chemical stability of the compound in water at pH 7.4 up to 48 hrs by NMR analysis; format: physicochemical; settings: buffer, pH 7.4, 48 h
# [2] = Ratio of hemicholinium-3 LD50 to compound LD50 for toxicity in ip dosed Charles River CD-1 albino mouse measured within 5 mins; format: organism-based; settings: CD-1, mouse, in vivo
# Mus musculus [3] = test: Toxicity in ip dosed Charles River CD-1 albino mouse assessed as increase of peristalsis of small intestine; format: organism-based; settings: in vivo
# [4] = target: T1, Acetylcholinesterase (Bos taurus) (UniProt P23795); test: Binding affinity to bovine erythrocyte acetylcholinesterase in water at pH 7.4 at 100 x 10^-5 M up to 6 hrs by UV-spectra analysis
# T1 sequence (whole entry): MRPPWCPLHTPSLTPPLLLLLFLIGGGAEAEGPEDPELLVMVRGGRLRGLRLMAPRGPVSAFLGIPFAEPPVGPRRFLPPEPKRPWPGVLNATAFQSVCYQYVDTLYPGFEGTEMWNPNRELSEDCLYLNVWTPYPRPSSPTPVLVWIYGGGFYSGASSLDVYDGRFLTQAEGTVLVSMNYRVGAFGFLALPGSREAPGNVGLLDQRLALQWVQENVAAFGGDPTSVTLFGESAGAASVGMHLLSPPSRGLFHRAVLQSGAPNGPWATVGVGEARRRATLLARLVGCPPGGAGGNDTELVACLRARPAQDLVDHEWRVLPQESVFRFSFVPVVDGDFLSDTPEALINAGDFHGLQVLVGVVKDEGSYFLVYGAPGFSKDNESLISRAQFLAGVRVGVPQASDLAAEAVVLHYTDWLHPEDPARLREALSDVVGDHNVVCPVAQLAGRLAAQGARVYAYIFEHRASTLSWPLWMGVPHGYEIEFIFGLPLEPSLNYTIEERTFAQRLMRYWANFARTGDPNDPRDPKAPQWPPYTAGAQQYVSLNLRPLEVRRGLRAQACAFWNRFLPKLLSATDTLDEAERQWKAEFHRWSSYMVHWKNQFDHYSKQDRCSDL
# Summary of the method: (§1)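 Test solutions 100 × 10⁻⁵ M in pH 7.4 buffered water. UV spectrum recorded against identically buffered water reference. 0.1 ml of bovine erythrocyte acetylcholinesterase (40 μ/ml, pH 7.4 buffer) was added to 1-ml sample and reference, giving an enzyme level similar to blood. Spectrum recorded immediately, then again after incubation at 37° for 6 h. Shift in λmax was read.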
# [5] = Chemical stability of the compound in water at slightly acidic condition up to 48 hrs by NMR analysis; format: physicochemical; settings: buffer
# Mus musculus [6] = test: (§2) Toxicity in ip dosed Charles River CD-1 albino mouse measured within 5 mins; format: organism-based; settings: mouse, in vivo, 5 min
# [7] = as §2; format: organism-based; settings: CD-1, mouse, in vivo
# [8] = Toxicity in ip dosed Charles River CD-1 albino mouse assessed as mortality at >LD95 in presence of neostigmine; format: organism-based; settings: CD-1, mouse, in vivo, read-out: Activity
# Summary of the method: (§3)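 CD-1 male mice. Choline (20 mg/kg) or neostigmine (0.2 mg/kg) was given ip 1 min before an ip >LD95 dose of compound in saline. Read-out was % mortality.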
# Mus musculus [9] = test: Toxicity in ip dosed Charles River CD-1 albino mouse assessed as reduction of cardiac contraction; format: organism-based, Heart; settings: in vivo
# [10] = Chemical stability of the compound in deuterium oxide solutions at slightly acidic condition up to 48 hrs by NMR analysis; format: physicochemical
# [11] = Toxicity in ip dosed Charles River CD-1 albino mouse assessed as mortality at >LD95 in presence of choline; format: organism-based; settings: CD-1, mouse, in vivo, read-out: Activity; summary of the method: as §3
# [12] = Chemical stability of the compound in deuterium oxide solutions at pH 7.4 up to 48 hrs by NMR analysis; format: physicochemical; settings: buffer, pH 7.4, 48 h
# [13] = target: T1, Acetylcholinesterase (Bos taurus); test: Binding affinity to bovine erythrocyte acetylcholinesterase in water at pH 7.4 at 100 x 10^-5 M measured immediately by UV-spectra analysis; summary of the method: as §1
Compound,Stability [1],selectivity ratio at 5 min [2],Activity (Mus musculus [3]),Activity [4],Stability [5],LD95 (Mus musculus [6]) [mg/kg],LD50 at 5 min [7] [mg/kg],mortality [8] [%],Activity (Mus musculus [9]),Stability [10],mortality [11] [%],Stability [12],Activity [13]
CC(=O)CCC[N+](C)(C)CC(=O)c1ccc(-c2ccc(C(=O)C[N+](C)(C)CCCC(C)=O)cc2)cc1.[Br-].[Br-],Stable,23.8,Toxic,inactive,Stable,4.6,3.1,70,Non-toxic,Stable,0,Stable,–
CC(=O)OCC[N+](C)(C)CC(=O)c1ccc(-c2ccc(C(=O)C[N+](C)(C)CCOC(C)=O)cc2)cc1.[Br-].[Br-],–,1,Toxic,–,–,0.4,0.125,–,Non-toxic,–,–,–,Active
CCCCC[N+](C)(C)CC(=O)c1ccc(-c2ccc(C(=O)C[N+](C)(C)CCCCC)cc2)cc1.[Br-].[Br-],Stable,43.1,Toxic,inactive,Stable,5.8,5.6,80,Non-toxic,Stable,30,Stable,–
C[N+]1(C)CCOC(O)(c2ccc(-c3ccc(C4(O)C[N+](C)(C)CCO4)cc3)cc2)C1 (configuration not stated) [HEMICHOLINIUM-3],–,–,Toxic,inactive,–,0.2,0.13,–,Non-toxic,–,–,–,–
CCOCC[N+](C)(C)CC(=O)c1ccc(-c2ccc(C(=O)C[N+](C)(C)CCOCC)cc2)cc1.[Br-].[Br-],Stable,14.2,Toxic,inactive,Stable,2.67,1.84,80,Non-toxic,Stable,0,Stable,–
